Active and inactive are the calls of the source. The calls are words filed in the database; no cut-off is given here.
Key:
[1] = Induction of nitric oxide release in potassium phosphate buffer at pH 7.4 at 0.1 mM after 150 mins by Griess assay; assay type: physicochemical; conditions: pH 7.4, 2.5 h, 100 µM
How it was run: (§1)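 Compound (0.1 mM) in PBS pH 7.4 containing 2% DMSO and 5.0 mM L-cysteine was held at 37 °C for 15–300 min. Samples were taken every 15 min up to 120 min, then every 30 min. Each sample was reacted with Griess reagent for 10 min at 37 °C and absorbance read at 540 nm. Nitrite was quantified from a nitrite standard curve. Means reported; intra-group variation <10%.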

Rattus norvegicus [2] = assay: Antioxidant activity in Sprague-Dawley rat brain tissue model of transient middle cerebral artery occlusion stroke model assessed as increase in glutathione peroxidase levels per mg of protein at 380 mg/kg […] measured 24 hrs after reperfusion by DTNB assay relative to control; assay type: functional
Rattus norvegicus [3] = assay: Neuroprotective activity in Sprague-Dawley rat model of transient middle cerebral artery occlusion stroke model assessed as neurological deficit at 80 mg/kg administered via oral gavage for 7 days after ischemia onset measured 24 hrs after middle cerebral artery occlusion by Longa's method; assay type: functional, organism-based; conditions: in the assay text read “before ischemia onset” for “after ischemia onset”
How it was run: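 Male SD rats (280–320 g) received daily gavage for 7 days, with 0.5% CMC-Na as vehicle. Two hours after the last dose they underwent 2 h MCAO with reperfusion under chloral hydrate anesthesia; core temperature was held at 37 °C. Neurological deficit was scored blinded by Longa's method 24 h after reperfusion, between 10 and 11 a.m. Kruskal–Wallis test followed by Mann–Whitney U test.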

[4] = Induction of nitric oxide release in potassium phosphate buffer at pH 7.4 at 0.1 mM after 15 mins by Griess assay; assay type: physicochemical; conditions: pH 7.4, 0.25 h, 100 µM; how it was run: as §1
[5] = Induction of nitric oxide release in potassium phosphate buffer at pH 7.4 at 0.1 mM after 60 mins by Griess assay; assay type: physicochemical; conditions: pH 7.4, 1 h, 100 µM; how it was run: as §1
[6] = Induction of nitric oxide release in potassium phosphate buffer at pH 7.4 at 0.1 mM after 180 mins by Griess assay; assay type: physicochemical; conditions: pH 7.4, 3 h, 100 µM; how it was run: as §1
Liver = assay: Induction of hydrogen sulfide release in rat liver homogenate at 100 uM after 30 mins by microplate reader method (reference value: 1.03 to 1.21%); assay type: functional, tissue-based
How it was run: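 Compound was incubated at 37 °C for 0–90 min with fresh rat liver homogenate. The reaction was stopped with 1% zinc acetate and 10% trichloroacetic acid. N,N-dimethyl-p-phenylenediamine sulfate in 7.2 M HCl and FeCl3 in 1.2 M HCl were added, and absorbance was read at 670 nm after 10 min. Values were calculated against an NaHS standard curve as cumulative % conversion to H2S, n = 6.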

Rattus norvegicus [7] = assay: Neuroprotective activity in Sprague-Dawley rat model of transient middle cerebral artery occlusion stroke model assessed as reduction in brain water content at 380 mg/kg administered via oral gavage for 7 days after ischemia onset measured 24 hrs after middle cerebral artery occlusion; assay type: functional, organism-based; conditions: in the assay text read “before ischemia onset” for “after ischemia onset”
How it was run: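 Male SD rats were gavaged daily for 7 days, with 0.5% CMC-Na as vehicle, then underwent 2 h MCAO with reperfusion. At 24 h after reperfusion the ischemic hemisphere was weighed wet, dried at 100 °C for 24 h and reweighed. Water content was calculated as (wet − dry)/wet × 100%. Mean ± SD, n = 6, ANOVA/Tukey.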

[8] = Induction of nitric oxide release in potassium phosphate buffer at pH 7.4 at 0.1 mM after 75 mins by Griess assay; assay type: physicochemical; conditions: pH 7.4, 1.25 h, 100 µM; how it was run: as §1
Rattus norvegicus [9] = assay: Antioxidant activity in Sprague-Dawley rat brain tissue model of transient middle cerebral artery occlusion stroke model assessed as increase in superoxide dismutase levels per mg of protein at 80 mg/kg […] measured 24 hrs after reperfusion by nitroblue tetrazolium assay relative to control; assay type: functional

With `CCCCC(OC(=O)CN1CCN(CCCCCOc2ccc(-c3cc(=S)ss3)cc2)CC1)c1ccccc1C(=O)Oc1ccc(/C=C/C(=O)OCCO[N+](=O)[O-])cc1OC` (racemic) the Activity [1] was 10.23 µM, the Activity (Rattus norvegicus [2]) was 69.26% and the Activity (Rattus norvegicus [3]) was “inactive”. The Activity [4] was 3.16 µM, the Activity [5] was 8.03 µM and the Activity [6] was 10.3 µM. The Activity (Liver) was 3.04%, the Activity (Rattus norvegicus [7]) was “Active” and the Activity [8] was 8.48 µM. For the same compound, the Activity (Rattus norvegicus [9]) was 23.07%.
